Measurements: ChEMBL document CHEMBL1151263, “Cytotoxic phenylpropanoid glycosides from the stems of Smilax china” (2005)
In brackets after ≈: the same amount, converted by molar mass.

Experiments:
Assay type in all cases: functional
DLD-1 = assay: Cytotoxicity against human DLD1 cells after 3 days by MTT assay; settings: DLD-1, 72 h, read-out: ED50 (the source's name)
Procedure, shortened: (§1)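 Cells grown in RPMI-1640 and seeded in 96-well plates for 4 h before samples were added at four concentrations. Incubation at 37 °C for 3 days, then MTT added for 5 h. Medium removed, formazan dissolved in DMSO with 10 min shaking, absorbance read at 550 nm. ED50 reported in µg/mL.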

A549 = assay: Cytotoxicity against human A549 cells after 3 days by MTT assay; settings: A549, 72 h, read-out: ED50 (the source's name); procedure, shortened: as §1
MCF7 = assay: Cytotoxicity against human MCF7 cells after 3 days by MTT assay; settings: MCF7, 72 h, read-out: ED50 (the source's name); procedure, shortened: as §1
[1] = Cytotoxicity against human Medulloblastoma cells after 3 days by MTT assay; settings: Medulloblastoma cell, 72 h, read-out: ED50 (the source's name); procedure, shortened: as §1
KB = assay: Cytotoxicity against human KB cells after 3 days by MTT assay; settings: 72 h, read-out: ED50 (the source's name); procedure, shortened: as §1
HeLa = assay: Cytotoxicity against human HeLa cells after 3 days by MTT assay; settings: 72 h, read-out: ED50 (the source's name); procedure, shortened: as §1

SMILES	EC50 (DLD-1) [mg/L]	EC50 (A549) [mg/L]	EC50 (MCF7) [mg/L]	EC50 [1] [mg/L]	EC50 (KB) [mg/L]	EC50 (HeLa) [mg/L]
COc1cc(/C=C/C(=O)OC[C@H]2O[C@@](COC(=O)/C=C/c3ccc(O)cc3)(O[C@H]3O[C@H](COC(C)=O)[C@@H](O)[C@H](O)[C@H]3OC(C)=O)[C@@H](OC(=O)/C=C/c3ccc(O)cc3)[C@@H]2O)ccc1O [SMILASIDE F]	5 (≈ 5.59 µM)	> 20	13 (≈ 14.5 µM)	> 20	9 (≈ 10.1 µM)	8.3 (≈ 9.28 µM)
COc1cc(/C=C/C(=O)OC[C@H]2O[C@@](CO)(O[C@H]3O[C@H](CO)[C@@H](O)[C@H](O)[C@H]3OC(C)=O)[C@@H](OC(=O)/C=C/c3ccc(O)c(OC)c3)[C@@H]2O)ccc1O [SMILASIDE B]	> 20	12 (≈ 16.3 µM)	10.3 (≈ 14 µM)	9.4 (≈ 12.8 µM)	> 20	> 20
COc1cc(/C=C/C(=O)OC[C@H]2O[C@@](COC(=O)/C=C/c3ccc(O)cc3)(O[C@H]3O[C@H](CO)[C@@H](O)[C@H](O)[C@H]3O)[C@@H](OC(=O)/C=C/c3ccc(O)c(OC)c3)[C@@H]2OC(C)=O)ccc1O [SMILASIDE D]	2.7 (≈ 3.06 µM)	8.4 (≈ 9.51 µM)	> 20	11.9 (≈ 13.5 µM)	13 (≈ 14.7 µM)	7.3 (≈ 8.27 µM)
COc1cc(/C=C/C(=O)OC[C@H]2O[C@@](COC(=O)/C=C/c3ccc(O)cc3)(O[C@H]3O[C@H](COC(C)=O)[C@@H](O)[C@H](O)[C@H]3O)[C@@H](OC(=O)/C=C/c3ccc(O)c(OC)c3)[C@@H]2O)ccc1O [SMILASIDE E]	4.5 (≈ 5.1 µM)	12.4 (≈ 14 µM)	13 (≈ 14.7 µM)	12.2 (≈ 13.8 µM)	5.5 (≈ 6.23 µM)	5.1 (≈ 5.78 µM)
COc1cc(/C=C/C(=O)OC[C@H]2O[C@@](COC(=O)/C=C/c3ccc(O)cc3)(O[C@H]3O[C@H](CO)[C@@H](O)[C@H](O)[C@H]3O)[C@@H](OC(=O)/C=C/c3ccc(O)c(OC)c3)[C@@H]2O)ccc1O [SMILASIDE C]	> 20	> 20	> 20	> 20	> 20	> 20
COc1cc(/C=C/C(=O)OC[C@H]2O[C@@](CO)(O[C@H]3O[C@H](COC(C)=O)[C@@H](OC(C)=O)[C@H](O)[C@H]3O)[C@@H](OC(=O)/C=C/c3ccc(O)c(OC)c3)[C@@H]2O)ccc1O [SMILASIDE A]	11.6 (≈ 14.9 µM)	7.1 (≈ 9.12 µM)	10.8 (≈ 13.9 µM)	11.3 (≈ 14.5 µM)	11.2 (≈ 14.4 µM)	8.9 (≈ 11.4 µM)
COc1cccc2c1C(=O)c1c(O)c3c(c(O)c1C2=O)C[C@@](O)(C(=O)CO)C[C@@H]3O[C@H]1C[C@H](N)[C@H](O)[C@H](C)O1 [DOXORUBICIN]	0.1 (≈ 0.184 µM)	0.1 (≈ 0.184 µM)	0.1 (≈ 0.184 µM)	0.1 (≈ 0.184 µM)	0.1 (≈ 0.184 µM)	0.1 (≈ 0.184 µM)
